Data taken from ChEMBL document CHEMBL4330142, “Eupatoriopicrin Inhibits Pro-inflammatory Functions of Neutrophils via Suppression of IL-8 and TNF-alpha Production and p38 and ERK 1/2 MAP Kinases” (J Nat Prod, 2019).
The source made the active and inactive calls. No cut-off for these calls is given here.

How the values were obtained:
[1] = Anti-inflammatory activity in human PMN assessed as inhibition of fMLP/cytochalasin A-induced CD11b/CD18 expression by measuring CD11b/CD18 expression level at 2.5 uM preincubated for 30 mins followed by fMLP/cytochalasin A addition and measured after 30 mins by flow cytometry relative to control; type: functional; set-up: scale not given: the % may be the effect or the level left
How it was run: (§1)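 Neutrophils preincubated with compound before stimulation with cytochalasin A combined with f-MLP; surface CD11b expression read by flow cytometry. Compounds from 10 mM DMSO stock diluted in buffer or RPMI 1640. Mean ± SEM of three experiments on neutrophils from independent donors, Dunnett's post hoc test versus stimulated control.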

[2] = Anti-inflammatory activity in human PMN assessed as inhibition of fMLP/cytochalasin A-induced CD11b/CD18 expression by measuring CD11b/CD18 expression level at 50 uM preincubated for 30 mins followed by fMLP/cytochalasin A addition and measured after 30 mins by flow cytometry relative to control; type: functional; set-up: scale not given: the % may be the effect or the level left; how it was run: as §1
Neutrophil [3] = experiment: Inhibition of LPS-induced delay of apoptosis in human neutrophils assessed as viable cells at 2.5 uM preincubated for 1 hr followed by LPS stimulation and measured after 24 hrs by Annexin V-FITC/propidium iodide staining based flow cytometry (reference value: 75.4 +/- 1.1%); type: functional; conditions: read-out: Activity
Neutrophil [4] = experiment: Inhibition of LPS-induced delay of apoptosis in human neutrophils assessed as early apoptotic cells at 2.5 uM preincubated for 1 hr followed by LPS stimulation and measured after 24 hrs by Annexin V-FITC/propidium iodide staining based flow cytometry (reference value: 13 +/- 1.9%); type: functional; set-up: scale not given: the % may be the effect or the level left
Neutrophil [5] = experiment: Inhibition of LPS-induced delay of apoptosis in human neutrophils assessed as late apoptotic cells at 2.5 uM preincubated for 1 hr followed by LPS stimulation and measured after 24 hrs by Annexin V-FITC/propidium iodide staining based flow cytometry (reference value: 9.5 +/- 1.8%); type: functional; set-up: scale not given: the % may be the effect or the level left
Neutrophil [6] = experiment: Inhibition of LPS-induced delay of apoptosis in human neutrophils assessed as necrotic cells at 2.5 uM preincubated for 1 hr followed by LPS stimulation and measured after 24 hrs by Annexin V-FITC/propidium iodide staining based flow cytometry (reference value: 2.1 +/- 0.4%); type: functional; set-up: scale not given: the % may be the effect or the level left
Neutrophil [7] = experiment: Inhibition of LPS-stimulated IL-8 production in human neutrophils at 2.5 uM after 24 hrs by ELISA; type: functional, cell-based
Neutrophil [8] = experiment: Inhibition of LPS-stimulated TNFalpha production in human neutrophils at 2.5 uM after 24 hrs by ELISA; type: functional, cell-based
How it was run: (§2)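 Human neutrophils were preincubated with compound, then LPS-stimulated. TNF-α in the culture medium was measured by ELISA 24 h after LPS. Three separate experiments used neutrophils from independent donors, each assayed in duplicate; mean ± SEM; Dunnett's test versus the stimulated control.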

Neutrophil [9] = experiment: Inhibition of LPS-stimulated TNFalpha production in human neutrophils at 50 uM after 24 hrs by ELISA; type: functional, cell-based; how it was run: as §2
Neutrophil [10] = experiment: Inhibition of fMLP/cytochalasin A-stimulated elastase release in human neutrophils assessed as elastase level at 50 uM preincubated for 15 mins followed by fMLP/cytochalasin A stimulation and measured after 15 mins by SAAVNA substrate based spectrophotometric method (reference value: 100%); set-up: scale not given: the % may be the effect or the level left
Homo sapiens = organism: Homo sapiens; experiment: Anti-inflammatory activity in human PMN assessed as inhibition of fMLP/cytochalasin A-induced CD11b/CD18 expression at 2.5 uM preincubated for 30 mins followed by fMLP/cytochalasin A addition and measured after 30 mins by flow cytometry; type: functional
How it was run: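 Freshly isolated human PMNs were preincubated with compound, then stimulated with cytochalasin A plus f-MLP. Surface CD11b was read by FACS relative to the stimulated control. Three separate experiments used neutrophils from independent donors; mean ± SEM. Compounds came from 10 mM DMSO stocks diluted in Ca2+-free HBSS/PBS pH 7.4 or RPMI 1640.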

SMILES | Activity [1] [%] | Activity [2] [%] | viability at 2.5 µM (Neutrophil [3]) [%] | Activity (Neutrophil [4]) [%] | Activity (Neutrophil [5]) [%] | Activity (Neutrophil [6]) [%] | inhibition (Neutrophil [7]) | inhibition (Neutrophil [8]) | inhibition (Neutrophil [9]) | Activity (Neutrophil [10]) [%] | inhibition (Homo sapiens)
CC[C@H]1OC(=O)[C@H](C)[C@@H](O[C@H]2C[C@@](C)(OC)[C@@H](O)[C@H](C)O2)[C@H](C)[C@@H](O[C@@H]2O[C@H](C)C[C@H](N(C)C)[C@H]2O)[C@](C)(OC)C[C@@H](C)C(=O)[C@H](C)[C@@H](O)[C@]1(C)O [CLARITHROMYCIN] | 67.7 | 31.5 | 49.8 | 33.7 | 13.3 | 1.1 | Active | inactive | Active | 39 | 
O=c1c(O)c(-c2ccc(O)c(O)c2)oc2cc(O)cc(O)c12 [QUERCETIN] |  |  | 58.8 | 27 | 15.4 | 1 |  | inactive | Active | 26.6 | inactive
